Data reported in ChEMBL document CHEMBL1138529, “Efficacy, pharmacokinetics, and metabolism of tetrahydroquinoline inhibitors of Plasmodium falciparum protein farnesyltransferase” (Antimicrob Agents Chemother, 2007).

Columns and labels:
[1] = Permeability from apical to basolateral side in human Caco-2 cells; assay type: ADME, cell-based; conditions: read-out: permeability
[2] = Permeability from basolateral to apical side in human Caco-2 cells; assay type: ADME, cell-based; conditions: read-out: permeability
Outline: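 Caco-2 clone TC7 grown on laminin-coated porous inserts and used 19-21 days after seeding; integrity checked by TEER and [3H]mannitol flux. Monolayers equilibrated 30 min at 37°C in HBSS/5 mM HEPES pH 7.4. Compound at 50 μM final added to basolateral donor side. Apical receiver sampled at 60 min, 37°C with shaking; LC/MS; Papp calculated from 60-min concentrations.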

Mus musculus [3] = experiment: Plasma concentration in BALB/c mouse at 50 mg/kg, po; assay type: ADME, organism-based; parameters: dose 50 mg/kg, route oral; conditions: in vivo
Outline: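 Female BALB/c mice, 8-10 weeks, three per group. Single 50 mg/kg oral gavage in 3% EtOH-7% Tween 80-90% normal saline. Plasma collected by tail bleed at set times, frozen at −20°C, acetonitrile-extracted with internal standard, quantified by LC/MS.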

Mus musculus [4] = experiment: Toxicity in BALB/c mouse at 50 mg/kg, po; assay type: organism-based; parameters: dose 50 mg/kg, route oral; conditions: in vivo
[5] = Cmax in Sprague-Dawley rat at 50 mg/kg, po; assay type: ADME, organism-based; parameters: dose 50 mg/kg, route oral; conditions: in vivo
Outline: (§1)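 50 mg/kg by oral gavage in 3% EtOH-7% Tween 80-90% normal saline to groups of three females (BALB/c mice, 8–10 weeks, tail bleed; Sprague-Dawley rats, 10–12 weeks, saphenous vein). Plasma extracted with acetonitrile/internal standard, LC/MS; means of three animals. Oral elimination half-life depends on absorption rate as well as elimination.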

[6] = AUC in Sprague-Dawley rat at 50 mg/kg, po; assay type: ADME, organism-based; parameters: dose 50 mg/kg, route oral; conditions: plasma
Outline: (§2)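 Three female BALB/c mice (lines for mice, 8–10 weeks) or three female Sprague-Dawley rats (10–12 weeks) per group; 50 mg/kg oral gavage in 3% EtOH-7% Tween 80-90% normal saline. Plasma sampled at set times (tail bleed in mice, saphenous vein in rats), extracted with acetonitrile plus internal standard, quantified by LC/MS; AUC as mean of three animals.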

[7] = Inhibition of Plasmodium falciparum protein farnesyltransferase by SPA method
Plasmodium falciparum [8] = experiment: Antiplasmodial activity against Plasmodium falciparum by [3H]hypoxanthine uptake; assay type: functional; conditions: read-out: ED50 (the source's name)
Outline: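 Asynchronous P. falciparum (3D7 or K1) in RPMI 1640 with 20% heat-inactivated human A+ plasma, 0.5% parasitemia and 0.5% hematocrit; compound serially diluted, top final 5 μM, 48 h at 37°C under 5% CO2/5% O2/90% N2, then [8-3H]hypoxanthine 0.3 μCi added for 24 h.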

Rattus norvegicus = experiment: Toxicity in Sprague-Dawley rat at 50 mg/kg, po; assay type: organism-based; parameters: dose 50 mg/kg, route oral; conditions: in vivo
Outline: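 Female Sprague-Dawley rats, 10-12 weeks, three per group. 50 mg/kg oral gavage in 3% EtOH-7% Tween 80-90% normal saline. Saphenous vein plasma sampled over time, and animals observed for adverse reactions.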

[9] = Elimination half life in BALB/c mouse at 50 mg/kg, po; assay type: ADME, organism-based; parameters: dose 50 mg/kg, route oral; conditions: in vivo, read-out: beta t1/2; outline: as §1
[10] = AUC in BALB/c mouse at 50 mg/kg, po; assay type: ADME, organism-based; parameters: dose 50 mg/kg, route oral; conditions: plasma; outline: as §2
[11] = Metabolic stability in rat liver microsomes; assay type: ADME, Microsome
Outline: (§3)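 Pooled female liver microsomes at 0.5 mg/ml in 0.1 M potassium phosphate pH 7.4, 3 mM MgCl2, 1 mM EDTA, with NADPH regenerating system (1 mM NADP+, 5 mM glucose-6-phosphate, 1 U/ml G6PDH). Preincubated 10 min at 37°C, then compound added to 1 μM final. Time points quenched with 3 volumes acetonitrile plus internal standard; parent quantified by LC/MS; half-life reported.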

[12] = Cmax in BALB/c mouse at 50 mg/kg, po; assay type: ADME, organism-based; parameters: dose 50 mg/kg, route oral; conditions: in vivo; outline: as §1
[13] = Elimination half life in Sprague-Dawley rat at 50 mg/kg, po; assay type: ADME, organism-based; parameters: dose 50 mg/kg, route oral; conditions: in vivo, read-out: beta t1/2; outline: as §1
Plasmodium falciparum [14] = experiment: Antiplasmodial activity against chloroquine-sensitive Plasmodium falciparum 3D7 by [3H]hypoxanthine uptake; assay type: functional; conditions: read-out: ED50 (the source's name)
Outline: (§4)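 Asynchronous cultures at 0.5% parasitemia and 0.5% hematocrit in RPMI 1640 with 20% heat-inactivated human A+ plasma, exposed to serially diluted inhibitor (top final 5 μM, from DMSO stock) under 5% CO2/5% O2/90% N2 at 37°C for 48 h. [3H]hypoxanthine was then added for 24 h and harvested counts were background-subtracted against DMSO-only controls. ED50 came from linear regression, as the mean of duplicates.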

Plasmodium falciparum [15] = experiment: Antiplasmodial activity against chloroquine-resistant Plasmodium falciparum K1 by [3H]hypoxanthine uptake; assay type: functional; conditions: read-out: ED50 (the source's name); outline: as §4
[16] = Metabolic stability in mouse liver microsomes; assay type: ADME, Microsome; outline: as §3

Row | SMILES | Papp A→B [1] [×10⁻⁶ cm/s] | Papp B→A [2] [×10⁻⁶ cm/s] | concentration (Mus musculus [3]) [µM] | Activity (Mus musculus [4]) | Cmax [5] [µM] | AUC [6] [µM·h] | IC50 [7] [nM] | EC50 (Plasmodium falciparum [8]) [nM] | Activity (Rattus norvegicus) | half-life [9] [min] | AUC [10] [µM·h] | half-life [11] [min] | Cmax [12] [µM] | half-life [13] [min] | EC50 (Plasmodium falciparum [14]) [nM] | EC50 (Plasmodium falciparum [15]) [nM] | half-life [16] [min]
1 | Cc1noc(C)c1CN(C1Cc2cc(C#N)ccc2N(Cc2cncn2C)C1)S(=O)(=O)c1ccccn1 (centres undefined) | 8 | 67.1 | 15 | Non-toxic |  |  |  |  |  |  |  |  |  |  |  |  | 
2 | Cn1cnc(S(=O)(=O)N(Cc2ccccn2)C2Cc3cc(C#N)ccc3N(Cc3cncn3C)C2)c1 (centres undefined) | 0.2 | 23.9 | 1 | Non-toxic |  |  |  |  |  |  |  |  |  |  |  |  | 
3 | Cn1cncc1CN1CC(N(CC2CCN(C(=O)OCc3ccccc3)CC2)S(=O)(=O)c2ccccn2)Cc2cc(C#N)ccc21 (centres undefined) | 1 |  |  | Non-toxic | 4.5 | 10.9 | 0.5 | 16 | Non-toxic |  |  |  |  |  |  |  | 
4 | CC(C)COC(=O)N1CCC(CN(C2Cc3cc(C#N)ccc3N(Cc3cncn3C)C2)S(=O)(=O)c2ccccn2)CC1 (centres undefined) |  |  |  |  | 8.4 | 33.8 | 0.7 | 62 |  | 26 | 4.67 | 18 | 5.4 | 62 | 62 | 62 | 5.1
5 | CC(C)OC(=O)N1CCC(CN(C2Cc3cc(C#N)ccc3N(Cc3cncn3C)C2)S(=O)(=O)c2ccccn2)CC1 (centres undefined) | 1 |  |  | Non-toxic | 4.5 | 10.9 | 0.5 | 16 | Non-toxic |  |  |  |  |  |  |  | 
6 | Cn1cnc(S(=O)(=O)N(CCn2cccc2)C2Cc3cc(C#N)ccc3N(Cc3cncn3C)C2)c1 (centres undefined) | 0.3 | 53 | 0.8 | Non-toxic |  |  |  |  |  |  |  |  |  |  |  |  | 
7 | Cn1cncc1CN1CC(N(Cc2ccc(S(C)(=O)=O)cc2)S(=O)(=O)c2ccccn2)Cc2cc(C#N)ccc21 (centres undefined) | 0.2 | 50.1 | 0.15 | Non-toxic |  |  |  |  |  |  |  |  |  |  |  |  | 
8 | Cn1cncc1CN1CC(N(Cc2cccc(-n3cccc3)c2)S(=O)(=O)c2ccccn2)Cc2cc(C#N)ccc21 (centres undefined) | 2.3 | 12.1 | 9.8 | Non-toxic |  |  |  |  |  |  |  |  |  |  |  |  | 
9 | CC[C@]1(O)C[C@@H]2CN(CCc3c([nH]c4ccccc34)[C@@](C(=O)OC)(c3cc4c(cc3OC)N(C)[C@H]3[C@@](O)(C(=O)OC)[C@H](OC(C)=O)[C@]5(CC)C=CCN6CC[C@]43[C@@H]65)C2)C1 [VINBLASTINE] | 0.1 | 41.9 |  |  |  |  |  |  |  |  |  |  |  |  |  |  | 
10 | Cn1cnc(S(=O)(=O)N(Cc2ccc(C(F)(F)F)o2)C2Cc3cc(C#N)ccc3N(Cc3cncn3C)C2)c1 (centres undefined) | 0.7 | 72.5 | 3.9 | Non-toxic | 3.4 | 5.42 |  |  | Non-toxic | 30 | 4.55 | 16 | 3.9 | 26 |  |  | 3.4
11 | Cn1cncc1CN1CC(N(Cc2ccccn2)S(=O)(=O)c2ccccn2)Cc2cc(C#N)ccc21 (centres undefined) | 1.6 | 73.3 | 5.7 | Non-toxic |  |  |  |  |  |  |  |  |  |  |  |  | 
12 | CCOC(=O)N1CCC(CN(C2Cc3cc(C#N)ccc3N(Cc3cncn3C)C2)S(=O)(=O)c2ccccn2)CC1 (centres undefined) | 2.6 |  |  | Non-toxic |  |  | 0.6 | 55 | Non-toxic |  |  | 12 |  |  | 55 | 40 | 
13 | Cn1cnc(S(=O)(=O)N(CC(=O)NC(C)(C)C)C2Cc3cc(-c4ccccc4)ccc3N(Cc3cncn3C)C2)c1 (centres undefined) |  |  |  |  | 4.1 | 13.5 |  |  | Non-toxic | 88 | 15.7 | 165 | 5 | 106 |  |  | 98
14 | Cn1cncc1CN1CC(N(CCn2cccc2)S(=O)(=O)c2ccccn2)Cc2cc(C#N)ccc21 (centres undefined) | 12.4 | 45.5 | 13.6 | Non-toxic | 5.4 | 11.6 |  |  | Non-toxic | 40 | 15.9 | 10.4 | 13.5 | 62 |  |  | 4.9
15 | Cn1cnc(S(=O)(=O)N(Cc2cccc(-n3cccc3)c2)C2Cc3cc(C#N)ccc3N(Cc3cncn3C)C2)c1 (centres undefined) | 0.2 | 52.1 | 1.1 | Non-toxic |  |  |  |  |  |  |  |  |  |  |  |  | 
